Activity calls are given as the source filed them.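 How the source made its calls, unless noted: active means fluorescence slope higher than the sample average by over 3 SD (cut at about -0.22 in these data, passing the limit was not always enough); inactive means the rest.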
Legend:
[1] = inhibitors of TNFa-induced NFkB p65 translocation, primary screen, imaging, HUVEC, MLSMR starter and 10KST1 sets (AID 438;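 active means inhibition above 20% together with a positive visual image hit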;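 further: compound added about 3h40 before a 20 min TNFalpha stimulation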;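 on inhibition: signal is the nuclear over cytoplasmic p65 intensity ratio per well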); conditions: HUVEC TNFa-induced p65 nuclear translocation; cell count: measured here: nuclei count (cytotoxicity indicator), at 2.08 µM; inhibition: at 2 µM, stronger effect = higher value, 0% TNFa-plus-vehicle, 100% no-TNFa wells
[2] = reduction of polyQ htt aggregates in cells – imaging, exon1htt(103Q)mCFP cells, high-content imaging, primary screen (AID 483;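 active means visual image review flags a hit and inhibition of aggregation exceeds 20%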;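 further: compound exposure lasted 3 days before fixation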;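 on nuclei count: percent of the per-plate median nuclei count of sample wells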); conditions: exon1htt(103Q)mCFP cell line, aggregate imaging, at 2 µM; inhibition of aggregation: stronger effect = higher value; nuclei count: measured here: cell count, toxicity
[3] = endothelial E-selectin expression blockers – imaging, HUVEC, immunofluorescence, MLSMR starter and 10KST1 sets, primary screen (AID 487;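 active means visually confirmed hit in the image check and inhibition above 20%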;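 on inhibition: signal is fraction of cell area covered by stained E-selectin grains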;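 on nuclei count: 100% = median nuclei count of all wells on the same plate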); conditions: HUVEC TNFalpha-induced E-selectin immunofluorescence imaging, at 2 µM; inhibition: stronger effect = higher value; nuclei count: measured here: cell number, toxicity
[4] = molecular target: Voltage-gated potassium channel subunit beta-2 (Rattus norvegicus) (UniProt P62483); test: inhibitors of rat Kvbeta2 reductase activity – biochemical, NADPH fluorescence, primary screen (AID 622); conditions: recombinant KvBeta, 4-cyanobenzaldehyde reduction, at 10 µM, stronger effect = higher value;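 further: slope of raw intensity against log time taken from 70 to 1610 s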
[5] = molecular target: Voltage-gated potassium channel subunit beta-2 (Rattus norvegicus) (UniProt P62483); test: enhancers of rat Kvbeta2 NADPH turnover – biochemical, NADPH fluorescence, primary screen (AID 623;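 active means NADPH fluorescence slope more negative than the mean of all samples by about 3 SD, 99.7% confidence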;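 further: fluorescence intensity change per second fitted from 20 to 320 s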); conditions: Recombinant KvBeta, NADPH fluorescence decrease slope, 10 min; at 10 µM; stronger effect = lower value
[6] = molecular target: Muscarinic acetylcholine receptor M4 (Homo sapiens) (UniProt P08173); test: M4-linked GIRK flux change, two-sided – cell-based, HEK293 M4/GIRK, thallium flux, BTC-AM, M4 allosteric agonist project, primary screen (AID 625;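 active means fluorescence slope after compound addition differing from the mean of all tested samples at 99.7% confidence, mostly higher but some lower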;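 further: thallium influx through GIRK channels coupled to M4 in HEK293 cells with BTC-AM dye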); conditions: at 10 µM, actives lie on both sides
Method in brief: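 assay system = HEK293 cells with M4 receptor and GIRK channels | medium = pH 7.3 thallium assay buffer | doses = 10 µM final, single point | timing = cells overnight at 37 °C, BTC-AM loading 1 h, reads 2 min total | signal = BTC-AM fluorescence, 1 Hz kinetic reads | read-out = post-addition slope, 15–24 s, of baseline-normalized fluorescence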

[7] = blockers of RIG-like receptor reporter activation – cell-based, Sendai virus stimulus, luciferase, 10K MLSCN set, TLR/RLR signaling modifier project, primary screen (AID 602276;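 active means inhibition at or above 50% at 10 µM; inactive means inhibition below 50%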;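 further: firefly luciferase from ISG56 promoter only with Renilla not read in this screen; 0% = Sendai virus plus DMSO and 100% = medium plus DMSO without virus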); conditions: HEK293 RL24 IRF3 luciferase reporter, at 10 µM, stronger effect = higher value
[8] = TLR3 IRF3 reporter activation blockers – cell-based, poly I:C stimulus, luciferase, 10K MLSCN set, primary screen (AID 602277;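 active means inhibition of the reporter signal at or above 50%; inactive means inhibition below 50%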); conditions: HEK293-TLR3 RL24 IRF3 luciferase reporter, at 10 µM, stronger effect = higher value

Muscarinic acetylcholine receptor M4 (Homo sapiens), sequence (P08173 whole entry, looked up): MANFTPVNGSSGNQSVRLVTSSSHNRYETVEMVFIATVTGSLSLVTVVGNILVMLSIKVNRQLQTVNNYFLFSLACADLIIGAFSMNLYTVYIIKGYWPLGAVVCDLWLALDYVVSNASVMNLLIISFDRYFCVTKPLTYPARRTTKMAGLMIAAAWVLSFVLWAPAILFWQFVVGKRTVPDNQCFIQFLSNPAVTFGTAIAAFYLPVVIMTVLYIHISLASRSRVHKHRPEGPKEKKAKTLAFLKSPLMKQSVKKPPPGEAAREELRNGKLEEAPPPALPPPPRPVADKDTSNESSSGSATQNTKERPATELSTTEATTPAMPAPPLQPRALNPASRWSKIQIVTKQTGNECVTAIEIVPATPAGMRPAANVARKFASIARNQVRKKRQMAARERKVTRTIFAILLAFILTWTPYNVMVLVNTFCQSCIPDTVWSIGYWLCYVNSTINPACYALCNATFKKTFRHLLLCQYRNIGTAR
Voltage-gated potassium channel subunit beta-2 (Rattus norvegicus), sequence (P62483 whole entry, looked up): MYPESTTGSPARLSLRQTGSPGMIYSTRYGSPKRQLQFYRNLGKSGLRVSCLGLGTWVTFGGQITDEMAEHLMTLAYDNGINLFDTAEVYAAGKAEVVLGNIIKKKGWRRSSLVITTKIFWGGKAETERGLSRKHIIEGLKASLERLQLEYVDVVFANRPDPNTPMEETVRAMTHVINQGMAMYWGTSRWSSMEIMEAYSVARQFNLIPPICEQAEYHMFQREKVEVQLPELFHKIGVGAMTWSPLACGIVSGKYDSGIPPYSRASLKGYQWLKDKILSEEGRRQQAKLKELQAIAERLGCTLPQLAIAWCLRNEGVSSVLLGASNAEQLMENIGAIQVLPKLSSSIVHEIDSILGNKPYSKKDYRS

| SMILES | cell count [1] | inhibition [1] | inhibition of aggregation [2] | nuclei count [2] [%] | inhibition [3] | nuclei count [3] [%] | fluorescence slope [4] | NADPH fluorescence slope [5] | fluorescence slope [6] | inhibition [7] | inhibition [8] |
| --- | --- | --- | --- | --- | --- | --- | --- | --- | --- | --- | --- |
| CCOC(=O)CSc1nc2cc(C(=O)NCc3ccco3)ccc2c(=O)n1C1CCCCC1 | 455 | 4.3% (inactive) | -11.8% (inactive) | 92 | 10% (inactive) | 93.7 | -0.397 (inactive) | -5.9e-05 (inactive) | 0.00847 (inactive) | 12.1% (inactive) | 18.6% (inactive) |
| CC(=O)NC1(c2nnnn2CCOC(=O)Nc2ccc(Cl)cc2)CCCCC1 | 559 | -12.5% (inactive) | 2.9% (inactive) | 84.6 | -23.9% (inactive) | 91.3 | -0.513 (inactive) | -0.000175 (inactive) | 0.0035 (inactive) | 9.27% (inactive) | 8.82% (inactive) |
| CCOC(=O)c1c(C)[nH]c(C=Nc2ccccc2)c1O | 666 | 4.3% (inactive) | 12.6% (inactive) | 88.7 | -28.4% (inactive) | 103 | -0.598 (inactive) | 5.5e-06 (inactive) | 0.00349 (inactive) | -11% (inactive) | -41.4% (inactive) |
| COCC(=O)N(Cc1ccc(OC)cc1)Cc1nc2ccccc2c(=O)[nH]1 | 351 | 6.5% (inactive) | -0.1% (inactive) | 91.9 | -57.4% (inactive) | 117 | -0.572 (inactive) | -4.4e-05 (inactive) | 0.00687 (inactive) | 17.3% (inactive) | 26.3% (inactive) |
| CCCCC(CC)Cn1c2nc3ccccc3nc2c2c(=N)oc(C)nc21 (centres undefined) | 624 | 15.7% (inactive) | 23.1% (inactive) | 64.9 | -5.3% (inactive) | 97.3 | -0.196 (inactive) | 4.4e-06 (inactive) | 0.00498 (inactive) | 16.1% (inactive) | 15.4% (inactive) |
| O=C(CCC(=O)OCCCC(F)(F)C(F)(F)F)NC1CCCCC1 | 424 | 4% (inactive) | 5.5% (inactive) | 108 | -37.5% (inactive) | 122 | -0.53 (inactive) | -4e-05 (inactive) | 0.00556 (inactive) | 13.9% (inactive) | 16.1% (inactive) |
| CCCC(=O)Nc1ccc(NC(=O)C2CC2)cn1 | 471 | -17.9% (inactive) | -28.9% (inactive) | 99.8 | -79.6% (inactive) | 112 | -0.527 (inactive) | 1.9e-05 (inactive) | 0.00449 (inactive) | 14.1% (inactive) | -13.6% (inactive) |
| CCCN1CCN(CCCNC(=O)Cn2nc(-c3ccc(Cl)cc3)ccc2=O)CC1 | 514 | 13.6% (inactive) | 0.1% (inactive) | 106 | -205% (inactive) | 131 | -0.552 (inactive) | -8.1e-05 (inactive) | 0.00614 (inactive) | 9.94% (inactive) | 11.9% (inactive) |
| COc1cc(C(=O)N2CCN(C(=O)CC(C)C)CC2)cc(OC)c1OC | 550 | 3.6% (inactive) | 5% (inactive) | 105 | -73.6% (inactive) | 117 | -0.47 (inactive) | 7.6e-05 (inactive) | 0.00561 (inactive) | -10.1% (inactive) | -1.34% (inactive) |
| COc1ccc(Nc2nc(OC)nc(N3CCN(c4ccc(OC)cc4)CC3)n2)cc1 | 646 | -0.5% (inactive) | -13.1% (inactive) | 93.5 | -14.1% (inactive) | 100 | -0.555 (inactive) | -3.4e-05 (inactive) | 0.00593 (inactive) | 14% (inactive) | -11.1% (inactive) |
| CCOc1ccccc1C(=O)NCCCn1ccnc1 | 469 | 5.5% (inactive) | 6.9% (inactive) | 96.2 | -89.5% (inactive) | 121 | -0.576 (inactive) | -6.1e-05 (inactive) | 0.00757 (inactive) | 11.4% (inactive) | 8.04% (inactive) |
| COc1cccc(CNC(=O)C2CCN(c3cnccn3)CC2)c1 | 399 | -8.4% (inactive) | 17.9% (inactive) | 98.8 | -82.7% (inactive) | 86.8 | -0.548 (inactive) | 5.8e-06 (inactive) | 0.00424 (inactive) | 18.8% (inactive) | 18.1% (inactive) |
| CSc1ccccc1NC(=O)CN(Cc1ccccc1)S(C)(=O)=O | 768 | -15.1% (inactive) | -4.2% (inactive) | 115 | -78.6% (inactive) | 103 | -0.564 (inactive) | -3.2e-05 (inactive) | 0.00609 (inactive) | 21.8% (inactive) | 19.7% (inactive) |
| COc1ccc(-c2noc(CCC(=O)Nc3nc4ccccc4s3)n2)cc1 | 540 | -8.6% (inactive) | 21.7% (inactive) | 50.7 | -35% (inactive) | 106 | -0.586 (inactive) | -3.6e-05 (inactive) | 0.0103 (inactive) | -7.62% (inactive) | -8.39% (inactive) |
